Assay results published in ChEMBL document CHEMBL4325893, “Synthesis and antibacterial profiles of targeted triclosan derivatives” (2019).
Converted amounts (≈) assume the structure as drawn.

Tests used:
[1] = system: Staphylococcus haemolyticus; assay: Antibacterial activity against Staphylococcus haemolyticus OCC 2223 after 18 hrs; format: functional; settings: OCC 2223, 18 h
How it was run: (§1)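 Broth microdilution in Nutrient Broth No. 2. Ethanol stocks were diluted in broth to 0.01–128 µg/ml for triclosan and 0.25–256 µg/ml for glycosides. Overnight 37°C NB2 cultures were diluted 1 in 10^4 in saline and added to the wells. Plates were incubated at 37°C with OD read every 15 min after agitation. MIC was the lowest concentration giving no OD increase at 18 h.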

[2] = Antibacterial activity against Salmonella enterica subspecies enterica serotype Dublin OCC 627 after 18 hrs; format: functional, Salmonella enterica subsp. enterica serovar Dublin; settings: OCC 627, 18 h
How it was run: (§2)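 Broth microdilution in Nutrient Broth No. 2; stocks in ethanol diluted to 0.01–128 µg/ml (triclosan) or 0.25–256 µg/ml (glycosides). Overnight 37 °C NB2 cultures diluted 1 in 10^4 in saline and added to the dilutions. Incubation at 37 °C with agitation, OD read every 15 min; MIC is the lowest concentration preventing any OD rise after 18 h.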

Staphylococcus aureus [3] = assay: Antibacterial activity against Staphylococcus aureus NCTC 13758 after 18 hrs; format: functional; settings: NCTC 13758, 18 h; how it was run: as §2
[4] = system: Salmonella enterica subsp. enterica serovar Abony; assay: Antibacterial activity against Salmonella enterica subspecies enterica serotype Abony NCTC 6017 after 18 hrs; format: functional; settings: NCTC 6017, 18 h; how it was run: as §2
Klebsiella aerogenes = assay: Antibacterial activity against Klebsiella aerogenes NCTC 8167 after 18 hrs; format: functional; settings: NCTC 8167, 18 h; how it was run: as §2
Staphylococcus aureus [5] = assay: Antibacterial activity against Staphylococcus aureus ATCC 9144 after 18 hrs; format: functional; settings: ATCC 9144, 18 h; how it was run: as §2
[6] = system: Staphylococcus epidermidis; assay: Antibacterial activity against Staphylococcus epidermidis ATCC 14990 after 18 hrs; format: functional; settings: ATCC 14990, 18 h; how it was run: as §2
[7] = system: Staphylococcus epidermidis; assay: Antibacterial activity against Staphylococcus epidermidis 155 after 18 hrs; format: functional; settings: Staphylococcus epidermidis, 155, 18 h; how it was run: as §2
[8] = Antibacterial activity against Salmonella enterica subspecies enterica serotype Poona NCTC 4840 after 18 hrs; format: functional, Salmonella enterica subsp. enterica serovar Poona; settings: NCTC 4840, 18 h; how it was run: as §2
Escherichia coli [9] = assay: Antibacterial activity against Escherichia coli ATCC 35218 after 18 hrs; format: functional; settings: ATCC 35218, 18 h; how it was run: as §2
Proteus mirabilis = assay: Antibacterial activity against Proteus mirabilis ATCC 12453 after 18 hrs; format: functional; settings: ATCC 12453, 18 h; how it was run: as §2
Salmonella enteritidis = assay: Antibacterial activity against Salmonella enterica subspecies enterica serotype Enteritidis 13076 after 18 hrs; format: functional, Salmonella enterica subsp. enterica serovar Enteritidis; settings: Salmonella enterica, 13076, 18 h; how it was run: as §2
Bacillus cereus = assay: Antibacterial activity against Bacillus cereus ATCC 14579 after 18 hrs; format: functional; settings: ATCC 14579, 18 h; how it was run: as §2
[10] = Antibacterial activity against Enterobacter cloacae ATCC 13047 after 18 hrs; format: functional, Enterobacter cloacae subsp. cloacae; settings: ATCC 13047, 18 h; how it was run: as §2
Citrobacter freundii = assay: Antibacterial activity against Citrobacter freundii 8090 after 18 hrs; format: functional; settings: Citrobacter freundii, 8090, 18 h; how it was run: as §2
[11] = system: Staphylococcus epidermidis; assay: Antibacterial activity against Staphylococcus epidermidis ATCC 12228 after 18 hrs; format: functional; settings: ATCC 12228, 18 h; how it was run: as §2
Enterococcus faecalis [12] = assay: Antibacterial activity against Enterococcus faecalis ATCC 29212 after 18 hrs; format: functional; settings: ATCC 29212, 18 h; how it was run: as §2
Escherichia coli [13] = assay: Antibacterial activity against Escherichia coli 700728 after 18 hrs; format: functional; settings: Escherichia coli, 700728, 18 h; how it was run: as §2
Enterococcus faecalis [14] = assay: Antibacterial activity against Enterococcus faecalis ATCC 33186 after 18 hrs; format: functional; settings: ATCC 33186, 18 h; how it was run: as §2
[15] = Antibacterial activity against Salmonella enterica subspecies enterica serotype Nottingham NCTC 7832 after 18 hrs; format: functional, Salmonella enterica subsp. enterica serovar Nottingham; settings: NCTC 7832, 18 h; how it was run: as §2
Proteus vulgaris = assay: Antibacterial activity against Proteus vulgaris OCC 195 after 18 hrs; format: functional; settings: OCC 195, 18 h; how it was run: as §2
Klebsiella pneumoniae = assay: Antibacterial activity against Klebsiella pneumoniae ATCC 10031 after 18 hrs; format: functional; settings: ATCC 10031, 18 h; how it was run: as §2
Escherichia coli [16] = assay: Antibacterial activity against Escherichia coli ATCC 10536 after 18 hrs; format: functional; settings: ATCC 10536, 18 h; how it was run: as §2
Bacillus subtilis = assay: Antibacterial activity against Bacillus subtilis NCTC 10073 after 18 hrs; format: functional; settings: NCTC 10073, 18 h; how it was run: as §2
Streptococcus agalactiae = assay: Antibacterial activity against Streptococcus agalactiae OCC 182 after 18 hrs; format: functional; settings: OCC 182, 18 h; how it was run: as §1
Enterococcus faecium = assay: Antibacterial activity against Enterococcus faecium ATCC 19434 after 18 hrs; format: functional; settings: ATCC 19434, 18 h; how it was run: as §2
Streptococcus pneumoniae = assay: Antibacterial activity against Streptococcus pneumoniae ATCC 49619 after 18 hrs; format: functional; settings: ATCC 49619, 18 h; how it was run: as §1
Staphylococcus aureus [17] = assay: Antibacterial activity against Staphylococcus aureus ATCC 29213 after 18 hrs; format: functional; settings: ATCC 29213, 18 h; how it was run: as §2

MIC [2]: 2 to 16 µg/mL (≈ 4.43 to 35.4 µM)
MIC (Staphylococcus aureus [3]): 0.5 µg/mL (≈ 1.11 µM)
MIC [4]: 2 to 16 µg/mL (≈ 4.43 to 35.4 µM)
MIC (Klebsiella aerogenes): 4 µg/mL (≈ 8.86 µM)
MIC (Staphylococcus aureus [5]): 0.5 µg/mL (≈ 1.11 µM)
MIC [6]: 0.5 µg/mL (≈ 1.11 µM)
MIC [7]: 0.5 µg/mL (≈ 1.11 µM)
MIC [8]: 2 to 16 µg/mL (≈ 4.43 to 35.4 µM)
MIC (Escherichia coli [9]): 0.5 to 32 µg/mL (≈ 1.11 to 70.8 µM)
MIC (Proteus mirabilis): 4 µg/mL (≈ 8.86 µM)
MIC (Salmonella enteritidis): 2 to 16 µg/mL (≈ 4.43 to 35.4 µM)
MIC (Bacillus cereus): 256 µg/mL (≈ 567 µM)
MIC [10]: 0.5 µg/mL (≈ 1.11 µM)
MIC (Citrobacter freundii): 8 µg/mL (≈ 17.7 µM)
MIC [11]: 0.5 µg/mL (≈ 1.11 µM)
MIC (Enterococcus faecalis [12]): 128 µg/mL (≈ 283 µM)
MIC (Escherichia coli [13]): 0.5 to 32 µg/mL (≈ 1.11 to 70.8 µM)
MIC (Enterococcus faecalis [14]): 128 µg/mL (≈ 283 µM)
MIC [15]: 2 to 16 µg/mL (≈ 4.43 to 35.4 µM)
MIC (Proteus vulgaris): 8 µg/mL (≈ 17.7 µM)
MIC (Klebsiella pneumoniae): 0.5 µg/mL (≈ 1.11 µM)
MIC (Escherichia coli [16]): 0.5 to 32 µg/mL (≈ 1.11 to 70.8 µM)
MIC (Bacillus subtilis): 32 µg/mL (≈ 70.8 µM)
MIC (Streptococcus agalactiae): 256 µg/mL (≈ 567 µM)
MIC (Enterococcus faecium): > 256 µg/mL
MIC (Streptococcus pneumoniae): 128 µg/mL (≈ 283 µM)
MIC (Staphylococcus aureus [17]): 0.5 µg/mL (≈ 1.11 µM)
SMILES: OC[C@H]1O[C@@H](Oc2cc(Cl)ccc2Oc2ccc(Cl)cc2Cl)[C@H](O)[C@@H](O)[C@H]1O
MIC [1]: 0.5 µg/mL (≈ 1.11 µM)
